One molecule from ChEMBL document CHEMBL1128448, “Synthesis and antifungal activity of new azole derivatives containing an N-acylmorpholine ring” (1995) can be followed below.

In brackets after ≈: the same amount, converted by molar mass. Where only a bound is given, the exact number is not on record here.

Assay [1] relates to Candida albicans. The assay is described as follows: […] Evaluation of minimum inhibitory concentration against Candida albicans 406. It is filed as functional. In outline: (§1)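 Stocks are 800 μg/mL in 50% ethanol. Each plate gets 10 μL of inoculum at 10^5 cfu/mL. Incubation at 25 °C, 48 h for yeasts and 120 h for dermatophytes and molds. Organisms are ATCC strains or clinical isolates.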

Assay [2] deals with Candida tropicalis. As to the kind of experiment: In vitro evaluation of minimum inhibitory concentration against Candida tropicalis 2.11. It is filed as functional. The essentials: as §1
The subject of assay [3] is Rhodotorula mucilaginosa. The assay is described as follows: In vitro evaluation of minimum inhibitory concentration against Rhodotorula rubra 16. In kind it is functional. In outline: as §1
Assay [4] deals with Microsporum canis. As to the kind of experiment: In vitro evaluation of minimum inhibitory concentration against Microsporum canis 47. In kind it is functional. In outline: as §1
Assay [5] has as its system Kluyveromyces marxianus. As to the kind of experiment: In vitro evaluation of minimum inhibitory concentration against Candida pseudotropicalis 13. In kind it is functional. The essentials:
as §1

For assay [6], the system named is Nakaseomyces glabratus. As to the kind of experiment: In vitro evaluation of minimum inhibitory concentration against Torulopsis glabrata 78. It is filed as functional. The essentials: as §1
Assay [7] deals with Aspergillus niger. As to the kind of experiment: In vitro evaluation of minimum inhibitory concentration against Aspergillus niger 18. In kind it is functional. In outline: as §1
Assay [8] deals with Trichophyton benhamiae. As to the kind of experiment: In vitro evaluation of minimum inhibitory concentration against Trichophyton mentagrophytes 23. In kind it is functional, Arthroderma benhamiae. In outline: as §1
The subject of assay [9] is Candida albicans. As to the kind of experiment: In vitro evaluation of minimum inhibitory concentration against Candida albicans 76. In kind it is functional. The essentials: as §1
Assay [10] concerns Candida parapsilosis. The assay is described as follows: In vitro evaluation of minimum inhibitory concentration against Candida parapsilosis 61. In kind it is functional. In outline:
as §1

For assay [11], the system named is Mus sp. As to the kind of experiment: In vivo evaluation of % survival rate after peroral administration on 7th day at dose 1 mg/kg. It is filed as functional. The following applies: route oral, 1 mg/kg.
Assay [12] deals with Candida albicans. As to the kind of experiment: […] Evaluation of minimum inhibitory concentration against Candida albicans 60. In kind it is functional. In outline:
as §1

Assay [13] deals with Aspergillus fumigatus. As to the kind of experiment: In vitro evaluation of minimum inhibitory concentration against Aspergillus fumigatus 33. It is filed as functional. The essentials: as §1
Assay [14] relates to Mus sp. The assay is described as follows: In vivo evaluation of % survival rate after peroral administration on 9th day at dose 2.5 mg/kg. In kind it is functional. The settings on record: Mus sp., po.
Assay [15] has as its system Mus sp. The assay is described as follows: In vivo evaluation of % survival rate after peroral administration on 3rd day at dose 2.5 mg/kg. It is filed as functional. The following applies: Mus sp., po.
In assay [16] the test system is Pichia kudriavzevii. The assay is described as follows: In vitro evaluation of minimum inhibitory concentration against Candida krusei 70. It is filed as functional. In outline:
as §1

The test system of assay [17] is Aspergillus flavus. As to the kind of experiment: In vitro evaluation of minimum inhibitory concentration against Aspergillus flavus 19. In kind it is functional. In outline: as §1
For assay [18], the system named is Mus sp. As to the kind of experiment: In vivo evaluation of % survival rate after peroral administration on 9th day at dose 1 mg/kg. It is filed as functional. The settings on record: route oral, 1 mg/kg.
Assay [19] has as its system Mus sp. As to the kind of experiment: In vivo evaluation of % survival rate after peroral administration on 7th day at dose 2.5 mg/kg. In kind it is functional. The following applies: Mus sp., po.
Assay [20] relates to Nannizzia gypsea. The assay is described as follows: In vitro evaluation of minimum inhibitory concentration against Microsporum gypseum 22. It is filed as functional. The essentials:
as §1

Assay [21] deals with Meyerozyma guilliermondii. The assay is described as follows: In vitro evaluation of minimum inhibitory concentration against Candida guilliermondii 26. It is filed as functional. The essentials:
as §1

In assay [22] the test system is Trichophyton rubrum. As to the kind of experiment: In vitro evaluation of minimum inhibitory concentration against Trichophyton rubrum 90. It is filed as functional. In outline: as §1
Assay [23] deals with Mus sp. The assay is described as follows: In vivo evaluation of % survival rate after peroral administration on 5th day at dose 2.5 mg/kg. It is filed as functional. The settings on record: Mus sp., po.

As to `C[C@@H](NC(=O)c1ccc(C(F)(F)F)cc1)[C@](O)(Cn1cncn1)c1ccc(F)cc1F` (racemic), the MIC is 0.31 µg/mL (≈ 0.704 µM) in assay [1]; 80 µg/mL (≈ 182 µM) in assay [2]; 2.5 µg/mL (≈ 5.68 µM) in assay [3]; above 80 µg/mL in assay [4]; 40 µg/mL (≈ 90.8 µM) in assay [5]; above 80 µg/mL in assay [6]. The minimal inhibitory concentration (MIC) in [7] is above 80 µg/mL; in assay [8], above 80 µg/mL; in assay [9], 80 µg/mL (≈ 182 µM); in assay [10] it was 20 µg/mL (≈ 45.4 µM); in [12], 0.63 µg/mL (≈ 1.43 µM); in assay [13] it was above 80 µg/mL. The MIC in [16] was above 80 µg/mL; in assay [17], above 40 µg/mL; in [20], above 80 µg/mL; in [21], 2.5 µg/mL (≈ 5.68 µM); in [22] it was above 40 µg/mL. Also, the results for the Survival in [11] and in assay [18] were 80% and 60%, respectively. The survival at 2.5 mg/kg in assay [14], in assay [15], in assay [19] and in assay [23] was 100% throughout.

As usually defined, the MIC is the least concentration at which growth counts as inhibited.
